SMILES strings stand for the structures. pEC50: −log10 of the molar value.

Data set [1] relates to CHO. As to the kind of experiment: Antiproliferative activity against heparan sulfate deficient […] CHO cells. It is filed as cell-based, Cricetulus griseus. Conditions: chinese hamster; call rule not given here.
In data set [2] the test system is CHO. As to the kind of experiment: Antiproliferative activity against […] CHO cells. Type of data set: cell-based, Cricetulus griseus. Conditions: chinese hamster.
For a further data set, the system named is T-24. As to the kind of experiment: Antiproliferative activity against human T24 cells after 96 hrs by crystal violet method. Type of data set: functional. Conditions: T-24, 96 h, read-out: ED50 (the source's name). In outline: (§1)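 Seeded at 3000 cells/well (T24) or 5000 cells/well (HFL-1) in DMEM with insulin 10 ng/mL, transferrin 25 ng/mL and 10% FCS. After 4 h, moved to serum-free Ham's F-12 with insulin/transferrin for 24 h. Grown with 10 ng/mL EGF plus xyloside at 25–500 µM for 96 h total. Fixed in 1% glutaraldehyde, stained with 0.1% crystal violet, Triton-lysed, read at A600. ED50 taken relative to untreated controls.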

The nature of data set [3]: Antiproliferative activity against human HFL1 cells after 96 hrs by crystal violet method. Conditions: read-out: ED50. Type of data set: cell-based. In outline: as §1

Turning to `Oc1ccc2cc(O[C@@H]3OC[C@@H](O)[C@H](O)[C@H]3O)ccc2c1`, the Activity entry is on record as “Not Active” in the data set on CHO [1] and “Toxic” in the data set on CHO [2]. Besides, the pEC50 in the data set on T-24 is 4.30.

Turning to `O[C@@H]1[C@@H](O)[C@H](Oc2ccc(S)c3ccccc23)OC[C@H]1O`, the GI50 at 96 h in data set [3] stood at 70 µM. Moreover, the pEC50 with T-24 is 4.26.

In the case of `O[C@@H]1[C@@H](O)[C@H](Oc2cccc3cccc(S)c23)OC[C@H]1O`, the GI50 at 96 h in data set [3] was found to be 60 µM. Moreover, the pEC50 in the data set with T-24 is 4.35.

For `O[C@@H]1[C@@H](O)[C@H](Oc2cc3ccccc3cc2S)OC[C@H]1O`, the GI50 at 96 h in data set [3] came to 60 µM. The pEC50 in the data set on T-24 is 3.84.

Take `O[C@@H]1[C@@H](O)[C@H](Oc2ccc3ccc(S)cc3c2)OC[C@H]1O`: the GI50 at 96 h in data set [3] worked out at 100 µM. Besides, in the data set with T-24, the pEC50 was 3.44.

For `Oc1ccc(S[C@@H]2OC[C@@H](O)[C@H](O)[C@H]2O)c2ccccc12`, the GI50 at 96 h in data set [3] worked out at 130 µM. Moreover, in the data set with T-24, the pEC50 was 3.80.

In the case of `Oc1cccc2cccc(S[C@@H]3OC[C@@H](O)[C@H](O)[C@H]3O)c12`, the GI50 at 96 h in data set [3] was found to be 120 µM. In the data set with T-24, the pEC50 is 3.65.

`Oc1cc2ccccc2cc1S[C@@H]1OC[C@@H](O)[C@H](O)[C@H]1O`: the GI50 at 96 h in data set [3] came out at 100 µM. For the same molecule, the pEC50 in the data set on T-24 is 3.59.

As to `Oc1ccc2ccc(S[C@@H]3OC[C@@H](O)[C@H](O)[C@H]3O)cc2c1`, in data set [3], the GI50 at 96 h was found to be 125 µM. Besides, the pEC50 in the data set on T-24 is 3.64.

As for `CCCSc1cccc2c(O[C@@H]3OC[C@@H](O)[C@H](O)[C@H]3O)cccc12`, in data set [3], the GI50 at 96 h was 20 µM. For the same molecule, the pEC50 in the data set on T-24 was 4.40.

As for `CCCSc1cccc2cccc(O[C@@H]3OC[C@@H](O)[C@H](O)[C@H]3O)c12`, in data set [3], the GI50 at 96 h was 100 µM. Moreover, in the data set on T-24, the pEC50 was 3.81.

Turning to `CCCSc1ccc2cc(O[C@@H]3OC[C@@H](O)[C@H](O)[C@H]3O)ccc2c1`, the GI50 at 96 h in data set [3] was found to be 30 µM. For the same molecule, the pEC50 in the data set with T-24 was 4.40.

Regarding `CCCSc1ccc2ccc(O[C@@H]3OC[C@@H](O)[C@H](O)[C@H]3O)cc2c1`, the GI50 at 96 h in data set [3] is 25 µM. Moreover, the pEC50 in the data set with T-24 is 4.22.

Take `CCCSc1cc2ccccc2cc1O[C@@H]1OC[C@@H](O)[C@H](O)[C@H]1O`: the GI50 at 96 h in data set [3] was determined as 30 µM. Also, the pEC50 in the data set on T-24 was 4.15.

Take `O[C@@H]1[C@@H](O)[C@H](Oc2cccc3c(S)cccc23)OC[C@H]1O`: the GI50 at 96 h in data set [3] was found to be 60 µM. For the same molecule, the pEC50 in the data set with T-24 is 3.96.

Consider `O[C@@H]1[C@@H](O)[C@H](Oc2ccc3cc(S)ccc3c2)OC[C@H]1O`, for which, in data set [3], the GI50 at 96 h was determined as 60 µM. Also, the pEC50 with T-24 is 3.87.

Consider `Oc1cccc2c(S[C@@H]3OC[C@@H](O)[C@H](O)[C@H]3O)cccc12`, for which, in data set [3], the GI50 at 96 h stood at 135 µM. Besides, the pEC50 in the data set on T-24 was 3.49.

Consider `Oc1ccc2cc(S[C@@H]3OC[C@@H](O)[C@H](O)[C@H]3O)ccc2c1`, for which the GI50 at 96 h in data set [3] stood at 145 µM. Moreover, the pEC50 in the data set on T-24 was 3.45.

Consider `CCCSc1ccc(O[C@@H]2OC[C@@H](O)[C@H](O)[C@H]2O)c2ccccc12`, for which the GI50 at 96 h in data set [3] turned out to be 30 µM. The pEC50 with T-24 is 4.52.

These data come from ChEMBL document CHEMBL1149583, “Effects of oxygen-sulfur substitution on glycosaminoglycan-priming naphthoxylosides” (Bioorg Med Chem, 2007).
